Assay results collected from several papers.
Protocols differ between the studies behind these lines.
Observed: cell growth or viability

N.N.[Cl][Pt][Cl]
IC50 (BEAS-2B; MTT; 24 h): 103 µM

N.N.[Cl][Pt][Cl]
IC50 (MDA-MB-468; MTT; 48 h; dark): 6.97 µM

COc1c(C)c2c(c(O)c1C/C=C(\C)CCC(=O)O)C(=O)OC2
IC50 (MDA-MB-468): 0.417 µM

CN(C)c1ccc(C(=O)NCCCCCCC(=O)NO)cc1
viability (HBL1; ATP luminescence; 0.1 µM; 5 days): 125%

Cn1cc2cc(C(F)(F)c3nnc4ccc(-c5cnn(C6CC6)c5)nn34)c(F)cc2n1
IC50 (KATO III; CCK-8; 72 h): > 1 µM

N.N.[Cl][Pt][Cl]
IC50 (MDA-MB-468; MTT; 48 h): 5 µM

O=C(CCCCCCNC(=O)c1cnc(N(c2ccccc2)c2ccccc2)nc1)NO
EC50 (MV4-11; ATP luminescence; 72 h): 0.713 µM

N.N.[Cl][Pt][Cl]
IC50 (HBL1; ATP luminescence; 72 h): 1.31 µM
